Data: ChEMBL document CHEMBL4513216, “Probing the Open Global Health Chemical Diversity Library for Multistage-Active Starting Points for Next-Generation Antimalarials” (ACS Infect Dis, 2020)

Assay: Toxicity liver stage against HepG2, at 10uM
Assay type: cell-based
Parameters: test concentration 10 uM, cell line HepG2-A16-CD81EGFP
Settings: human, HepG2-A16-CD81EGFP cells; read-out: INHIBITION
Outline: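 Uninfected HepG2-A16-CD81EGFP cells, 3 × 10^3 per well, 1536-well, plated on prespotted compound at 10 μM final, parasite-free screening media added to match infected plates; puromycin 10 μM positive, DMSO 0.5% negative; run in parallel with 48 h PbLuc assay at 37 °C, 5% CO2; viability by CellTiter-Glo luminescence, normalized to controls.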

In order of falling cytotoxicity at 10 µM:
1. COCCCNC(=O)CN1CCC(c2ccccc2)C1 (centres undefined)  20.3%
2. COC(=O)CCC(=O)N1CCc2nc(C(=O)N3CCOCC3)sc2CC1  15.3%
3. CCN(c1ccsc1C(=O)N1CCSCC1)S(=O)(=O)c1ccc(Cl)cc1  14.5%
4. Cc1cc(N(C)Cc2noc(C)n2)n2nc(C)c(C)c2n1  14.4%
5. COc1cc(N2CC[C@H]3O[C@@H](C(=O)NC4CCCC4)CC[C@H]32)ncn1  13.2%
6. COc1ccc(C(=O)N2C[C@@H](C)[C@@](C)(O)C2)cc1N1CCOCC1  11.3%
7. CC(=O)N1CCN(c2ccccc2CNc2ccc(C)cn2)CC1  11.2%
8. CCOc1ccccc1CC(=O)N1C[C@@H](C(=O)O)[C@H](c2ccncc2)C1  9.15%
9. CCCn1ccc(C(=O)N2CCOC(c3nc(-c4cccs4)no3)C2)n1 (centres undefined)  8.54%
10. CNC(=O)[C@@H]1C[C@H]2CN(Cc3ccco3)C[C@H]2N1C  7.76%
11. Cc1cc(C(=O)N2C[C@@H](CN(C)CCN(C)C)[C@@H](CO)C2)nc(C)n1  7.01%
12. O=C(c1ccco1)N1CC[C@@H]2O[C@H](COCC3CCOCC3)CC[C@@H]21  6.8%
13. CC(C)N1CCOC[C@H]1c1nc(-c2ccncc2)c[nH]1  6.73%
14. Cc1occc1C(=O)NCC(=O)N1CCCC(c2ccccc2)CC1 (centres undefined)  6.35%
15. CC(C)CC(CO)NC(=O)NCc1csc(N(C)C)n1 (centres undefined)  6.07%
16. CC(NCc1ccnc(OC2CCC2)c1)c1cnn(C)c1 (centres undefined)  5.64%
17. COc1ccc([C@@H]2C[C@H](NC(C)=O)C[C@H](Cc3ccccc3)O2)cn1  5.46%
18. NC(=O)NC(=O)CCn1ccc(-c2ccccc2)n1  5.2%
19. CN(C)c1ncc(I)c(C2CCCCN2S(C)(=O)=O)n1 (centres undefined)  5.09%
20. Cc1ccc(F)cc1C(=O)OCC1CCCN1C(N)=O (centres undefined)  5.01%
21. O=C(C1CCOCC1)N(CCc1ccccc1)C1CCOC1 (centres undefined)  4.77%
22. COCCc1noc(CN2CCCC2c2noc(C)n2)n1 (centres undefined)  4.73%
23. COc1ncccc1C1CC(=O)NCc2nc3sccn3c21 (centres undefined)  3.86%
24. Cc1ccsc1C(=O)N1CC(C(=O)N2CCCC2)C2(CCOCC2)C1 (centres undefined)  3.68%
25. CC(=O)N(Cc1ncc(C)o1)C1CCN(Cc2ccncc2Cl)C1 (centres undefined)  3.68%
26. Cc1ccc(C(=O)N2CCC3(CC2)COCCN(S(C)(=O)=O)C3)cc1C  3.27%
27. COCCNC(=O)[C@H]1CN(Cc2sccc2C)C[C@H]2OCC[C@@H]12  2.05%
28. CC(=O)N1CC(C)CN(C(=O)c2cscn2)c2ccccc21 (centres undefined)  1.98%
29. Cc1cnccc1CN1C[C@@H](O)[C@H](Oc2ccccc2)C1  1.85%
30. CCCc1nnsc1C(=O)NCC(O)c1ccc(SC)cc1 (centres undefined)  1.71%
31. O=C(c1ccc(-n2cc(Br)cn2)cc1)N1CCN(c2cnccn2)CC1  1.52%
32. Cc1cccc(CN2CC[C@H]3CO[C@H](CNC(=O)N(C)C)[C@H]3C2)c1  1.47%
33. CCCS(=O)(=O)N1CCC(Nc2c(F)cc(C#N)cc2F)CC1  1.34%
34. CCc1cnc(CN2CCCC(c3cc(C)[nH]n3)C2)o1 (centres undefined)  0.503%
35. CC(=O)c1cn(CC(=O)N2CCC3(CC2)OCCO3)c2ccccc12  0.436%
36. c1ncn(CC2CCCN(Cc3noc(C4CC4)n3)C2)n1 (centres undefined)  0.428%
37. CC(NC(=O)NC1CCN(Cc2ccccn2)CC1)c1nncn1C (centres undefined)  0.335%
38. Cn1ncc2c(=O)[nH]c(CN3CCCC3Cc3ccc(F)cc3)nc21 (centres undefined)  0.301%
39. COc1ccc(-c2nc(CC(=O)N(C)CCC#N)cs2)cc1OC  0.19%
40. CC(Cn1cccn1)NC(=O)NCc1cccs1 (centres undefined)  -0.12%
41. CC(NC1CCN(CCS(C)(=O)=O)CC1)c1cnn(C(C)C)c1 (centres undefined)  -0.132%
42. O=C(NCc1cccs1)[C@H]1CC[C@@H]2[C@@H](CCN2Cc2ccoc2)O1  -0.317%
43. CCc1nc(CN(CCc2ccccc2)C2CCN(C)CC2)no1  -0.355%
44. NCc1cccc(NC(=O)CCN2CCOCC2)c1  -0.509%
45. CCN1CCNC(=O)C12CCN(C(=O)c1ccccn1)CC2  -0.514%
46. N#Cc1ccc(C(=O)N2CC(c3nc(-c4ncccn4)no3)C2)cc1  -0.713%
47. COc1cc2nc(C)n(CC(=O)NCCCO)c(=O)c2cc1OC  -0.869%
48. COc1ncc(NCc2ccc(F)cc2)cc1C(N)=O  -0.976%
49. COC(=O)C1CCN(C(=O)c2ccc(NS(C)(=O)=O)c(C)c2)CC1  -1.04%
50. Cc1ccoc1C(=O)N1CC(C(=O)N2CCOCC2)C2(CCOCC2)C1 (centres undefined)  -1.2%
51. Cc1ncsc1C(=O)NC1CCN(CCC(=O)Nc2ccccc2)CC1  -1.39%
52. COCC1CN(C(=O)[C@H]2CCCO2)Cc2nnn(CC3CC3)c21 (some centres undefined)  -1.59%
53. CCS(=O)(=O)N1CCC2(CC1)CC(CC(=O)NC1CC1)c1ccccc12 (centres undefined)  -1.72%
54. CNS(=O)(=O)c1cnccc1N1CCN(C(C)C)CC1  -2.02%
55. CCNC(=O)NC[C@H]1Cn2c(-c3ccccc3)cnc2CO1  -2.12%
56. CS(=O)(=O)NCCCN1CCCC1c1cccc(Br)c1 (centres undefined)  -2.51%
57. CC(=O)c1cnc(NCCCN2CCOCC2)nc1C  -2.77%
58. Cn1cc(C(=O)NCc2ccc(N3CCNC(=O)C3)c(F)c2)cn1  -2.97%
59. CCc1cc(C(=O)N2CC[C@@H](c3ccc4c(c3)OCO4)[C@H](O)C2)[nH]n1  -3.87%
60. COc1cc(C(=O)NS(=O)(=O)c2cccc(C#N)c2)cc(Cl)c1OC  -3.93%
61. CC(C)N1CCCC(Cc2nccnc2Cl)CC1 (centres undefined)  -3.97%
62. COc1ccccc1N1CCC(CNS(=O)(=O)c2cccc(C#N)c2)C1 (centres undefined)  -4.13%
63. O=C(Cc1ccc2c(c1)OCCCO2)Nc1nnn[nH]1  -4.66%
64. Cn1cccc1C(=O)N1CCc2onc(Cn3cccn3)c2C1  -4.72%
65. CCNC(=O)N(Cc1cccc(OC)c1)C1CCC(O)CC1 (centres undefined)  -4.83%
66. CCOC(=O)C1CSCCN1C(=O)c1ccc(-n2nc(C)cc2C)cc1 (centres undefined)  -4.92%
67. CN1CCOC(CNC(=O)CCCOc2cccc(F)c2)C1 (centres undefined)  -5.1%
68. N#Cc1ccc(F)c(CSCCN2CCOCC2)c1  -5.71%
69. CCN(CC)S(=O)(=O)c1ccc(C(=O)NC(C)(C#N)C2CC2)cc1 (centres undefined)  -5.77%
70. CC(NC(=O)NCC1(c2ccc(F)cc2)CCCC1)c1nncn1C (centres undefined)  -6.27%
71. CC(C)(C)n1ncc2c1NC(=O)CC2c1cccc(O)c1 (centres undefined)  -6.36%
72. O=C(NCc1ccc2c(c1)OCO2)c1ccc(N2CCCCCC2)nc1  -6.78%
73. Cc1ncccc1Oc1ncnc(N2CCC3(CCCO3)CC2)c1C  -6.89%
74. CNS(=O)(=O)CC1CCCN1C(=O)c1ccc(C)c(C)c1 (centres undefined)  -6.93%
75. CCNC(=O)[C@@H]1C[C@@H](NC(=O)c2cnc[nH]c2=O)CN1Cc1ccsc1  -6.94%
76. Cc1cccc(CN2Cc3[nH]nc(COCc4nccs4)c3C2)n1  -7.12%
77. Cc1nc2cc(=O)[nH]n2c(C)c1CNC(=O)C(C)Cc1ccccc1 (centres undefined)  -7.27%
78. Cc1cc(C)n(CC2CCN(CC(O)CN3CCOCC3)CC2)n1 (centres undefined)  -7.35%
79. CSc1ccc(C(=O)N2C[C@@H]3CC[C@H]2CN(Cc2cccnc2)C3)cc1  -7.38%
80. COCCC(=O)N1CCOCC2(CCN(Cc3cccs3)C2)C1 (centres undefined)  -7.83%
81. CC1N(CC2CC2)C(=O)COC12CCN(C(=O)c1cscn1)CC2 (centres undefined)  -8.04%
82. CNS(=O)(=O)c1ccc(C(=O)Nc2ccc3c(c2)C(=O)NC3)cc1  -8.04%
83. CSCC(=O)N1CCCCC1Cn1cc(C)cn1 (centres undefined)  -8.24%
84. CCc1noc(C)c1C(=O)NCc1c(C)nn(CCOC)c1C  -9.35%
85. Cc1nn(C)c(N(C)C)c1CNC1CCOc2ccccc21 (centres undefined)  -9.66%
86. CCOc1ncccc1NC(=O)N1CCCN(C(=O)OC)CC1  -9.86%
87. CN(C)c1nc2sc(C(=O)N3CCNC(=O)CC3)cc2s1  -10.1%
88. Cc1cnn(CC2CCCN2Cc2nnc(C)o2)c1 (centres undefined)  -11.2%
89. CCN1CCC2(CC1)CC(NCc1cccs1)c1ccccc1O2 (centres undefined)  -11.6%
90. COCC(c1cccc(C(F)(F)F)c1)N(C)C(=O)c1ccccn1 (centres undefined)  -12%
91. CC(C)C(=O)NS(=O)(=O)c1ccc(C#N)cc1C(F)(F)F  -12.3%
92. CCN1CCN(C(=O)c2cccn2Cc2ccccc2)CC1  -12.3%
93. Cn1c(NCC(O)c2ccccc2F)c(C#N)c(=O)n(C)c1=O (centres undefined)  -12.5%
94. CCc1nc(C2CCCN2Cc2nnc(C3CC3)o2)no1 (centres undefined)  -13.2%
95. Cc1cccc2c(=O)n(C(C)Cc3cccnc3)cnc12 (centres undefined)  -13.5%
96. Cc1cnc(CN2CCCC2c2noc(C3CC3)n2)cn1 (centres undefined)  -13.5%
97. CC(C)C(=O)N1CCC(C)(c2cc(O)[nH]n2)CC1  -14.5%
98. Cc1ccc(C(CNC(=O)c2cc(=O)c3ccccc3[nH]2)N(C)C)cc1 (centres undefined)  -14.6%
99. Cc1cccc(OCC(=O)N2CCN(C3CCOC3=O)CC2)c1C (centres undefined)  -15%
100. CC(Cn1cccn1)NC(=O)N1CCN(Cc2ccncc2)CC1 (centres undefined)  -20.8%
101. O=C(c1ccnnc1)N1CCN2C[C@H](OCc3ccccn3)C[C@H]2C1  -77.2%
102. Cn1cccc1C(=O)N1C[C@@H]2C[C@@H](c3nc(C4CC4)cs3)O[C@@H]2C1  -113%
103. Cc1ccnn1CCC(=O)N1CCN(C2CCc3ccccc3C2)CC1 (centres undefined)  -118%
104. CCC[C@@H]1CN(C(=O)Cc2sc(C)nc2C)C[C@H]1C(=O)O  -125%
105. COc1ccc(OC)c(C(=O)N2CCC(Nc3cccnc3)CC2)c1  -138%
106. CCOc1ccc(NC(=O)N2CCOC(C(N)=O)C2)cc1C (centres undefined)  -140%
107. CN(C)c1nccc(CNS(=O)(=O)c2ccc(F)c(Cl)c2)n1  -140%
108. Cc1cccc(COCC2c3nnn(C)c3CCN2Cc2ccoc2)n1 (centres undefined)  -142%
109. O=C(c1ccsc1)N1CCC2(CCN(Cc3ccccn3)C2=O)C1 (centres undefined)  -147%
